Rows were chosen to be rich in hits. Some 4.3% of all compounds tested hit in one or more screens of this group.
Rtt109 HAT inh: C. albicans Rtt109 histone acetyltransferase inhibition | actives 0.16% (n = 330,000) | Q5AAJ8 | inhibition, % at 34.9 µM | purified Rtt109/Vps75, ThioGlo CoA-SH fluorescence, 4 h;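 active = inhibition of at least 50% in every replicate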
Target sequence (Q5AAJ8 whole entry, looked up): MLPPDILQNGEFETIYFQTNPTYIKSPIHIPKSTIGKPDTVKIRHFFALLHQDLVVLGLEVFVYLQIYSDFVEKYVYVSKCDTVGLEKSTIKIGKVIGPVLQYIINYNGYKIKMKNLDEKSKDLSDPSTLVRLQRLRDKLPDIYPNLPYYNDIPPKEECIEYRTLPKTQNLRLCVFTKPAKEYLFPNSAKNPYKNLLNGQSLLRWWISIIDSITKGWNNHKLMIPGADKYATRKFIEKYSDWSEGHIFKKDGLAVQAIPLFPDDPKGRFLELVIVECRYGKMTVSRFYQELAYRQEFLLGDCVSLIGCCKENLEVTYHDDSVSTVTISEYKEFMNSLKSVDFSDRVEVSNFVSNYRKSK
CAL PDZ FP-1: inhibitors of human CAL PDZ peptide binding; inhibition, % at 24.9 µM; purified CAL PDZ, TMR-peptide fluorescence polarization, 1 h; actives 0.92% (n = 300,000); AID 602252;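 active = mean inhibition of at least 30% with at least half of replicates also reaching 30%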;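 also: 0% = DMSO neutral control and 100% = excess unlabeled competitor peptide PRC23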
DYRK1A inh: blocks rat Dyrk1A kinase activity; inhibition, % at 12.5 µM; AID 504441; Q63470; actives 0.43% (n = 310,000); ADP-Glo luminescence, NFATc1 peptide; in the data active = inhibition above about 50%;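 also: plate controls were vehicle with enzyme for no effect and no enzyme for full effect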
ALR H2O2 inh: human ALR oxidase inhibition via reduced H2O2 | P55789 | AID 485317 | actives 3.8% (n = 290,000) | purified ALR, DTT oxidation, H2O2 HRP-luminol luminescence | inhibition, % (no concentration beside the values);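 active = mean replicate inhibition above about 79%, with every replicate also reaching it, limit read from the data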
CAL PDZ FP-2: blocks peptide binding to human CAL PDZ domain. AID 504414. inhibition, % at 20 µM. purified CAL PDZ, TMR-peptide fluorescence polarization, 1 h. Q9HD26. actives 0.02% (n = 330,000);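 active = highest replicate inhibition of at least 40%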;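 also: plate controls were DMSO neutral control wells for no effect and unlabeled competitor peptide control wells for full effect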
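material = purified tagged CAL PDZ domain construct (CerCALP) | buffer or medium = sodium phosphate/NaCl buffer pH 7.4 with TCEP, IgG, Thesit | reagent = TMR-labelled reporter peptide T*-PRC34 bound in PDZ groove | incubation = 1 h room-temperature incubation prior to read | measured by = fluorescence polarization (mP) | evaluation = percent inhibition from loss of millipolarization | control set = unlabelled peptide and DMSO controls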
* hit, by the source's call; / = no result shown; + = active, no number.

SMILES	Rtt109 HAT inh	CAL PDZ FP-1	DYRK1A inh	ALR H2O2 inh	CAL PDZ FP-2
O=C(CSc1ccc(-c2ccco2)nn1)c1ccccc1	-1	/	-9	98*	-2
COc1ccc(C(=O)N/N=C/c2sc(N3CCOCC3)nc2-c2ccccc2)cc1OC	-6	-1	-5	8	0
O=C(Cc1cccs1)N1CCCC(c2nc3c(nnn3Cc3ccccc3Cl)c(=O)[nH]2)C1 (stereo not drawn)	-8	-3	5	-7	/
CCn1c(-c2ccc3[nH]c(C)c(C)c3c2)n[nH]c1=S	7	-4	/	98*	-2
CCOc1cc(/C=C/c2ccc3cccc([N+](=O)[O-])c3n2)ccc1OCC(=O)N(C)C	16	-2	3	-17	-3
COc1ccccc1NC(=S)NNC(=O)c1cc(C)n(C)n1	1	-1	1	77*	0
O=C(COc1cccc2cccnc12)N1CCc2ccccc21	/	-7	4	/	-3
CCOc1ccc(C(C)=O)cc1CN1c2ccc(S(N)(=O)=O)cc2CC1C (stereo not drawn)	4	-1	-9	79*	-1
Cc1ccc(NC(=O)COC(=O)CN2CSCC2=O)cc1C	4	0	-2	98*	0
CCN(CCCNC(=O)c1c(C)cc(=O)oc1C)c1cccc(C)c1	7	/	-6	100*	-3
Nc1nc2ccc(S(=O)(=O)N3CCCCC3)cc2s1	152*	/	0	98*	0
Cn1ccnc1CC(O)(c1ccccc1)c1ccccc1	0	/	13	/	0
Cc1ccc(Cn2nnnc2CN2CCC(NC(=O)C(C)(C)C)CC2)cc1	9	-2	0	-2	1
Cn1cc(CNCCN2CCCCC2=O)c(-c2cccc(Cl)c2)n1	-1	-5	-2	3	0
C/C(=N\Nc1nc(C)cc(-c2ccccc2)n1)c1cccc(N)c1	4	-4	-1	99*	-18
O=C(Oc1ccccc1)N1CCN(C(=O)c2ccco2)CC1	14	2	0	-10	0
Cc1ccc(Oc2cc(C)nc(-c3ccccc3O)n2)cc1	-4	-2	-5	2	0
O=[N+]([O-])c1cccc(S(=O)(=O)Nc2ccc3cn[nH]c3c2)c1	-10	+	8	55	0
CCc1nnc(NS(=O)(=O)c2ccc(NC(=S)NC(=O)c3ccc(F)cc3)cc2)s1	10	0	24	51	-3
CC1CCN(c2ccc(NC(=O)c3ccc(Br)o3)cc2)CC1	-6	/	-1	3	-3
COc1ccc(C(=O)c2ccc(Br)cc2)c2ccccc12	33	-3	6	-3	1
CC(C)C[C@H](NC(=O)c1nc[nH]c1C(=O)N1CCN(C(=O)OC(C)(C)C)CC1)C(=O)OC(C)(C)C	7	-2	10	/	-1
COc1ccccc1OC(=O)c1cc(Cl)nc2ccccc12	/	-3	-2	-2	-1
CN(CCC#N)C(=O)COC(=O)c1ccc2c(c1)C(=O)N(C1CCCCC1)C2=O	4	-2	-5	-5	-3
CCOc1cc(/C=C2\SC(=S)N(NS(=O)(=O)c3ccccc3)C2=O)ccc1O	2	-2	-2	99*	-2
SMILES	Rtt109 HAT inh	CAL PDZ FP-1	DYRK1A inh	ALR H2O2 inh	CAL PDZ FP-2
Cn1cnc2c1c(=O)n(Cc1ccc(Cl)cc1Cl)c(=O)n2C	1	/	/	-1	-2
O=C1C(=O)N(CCO)C(c2ccc(Br)cc2)/C1=C(\O)c1ccccc1 (stereo not drawn)	4	-1	/	-2	0
Cc1ccc(NC(=O)CCCC2CCCCC2)c(O)c1	0	-3	-7	-10	-4
COc1ccc(NC(=O)CSc2nc(=O)n(CCN3CCOCC3)c3c2CCC3)cc1	-9	-5	4	98*	-1
Cn1c(=O)c2[nH]c(N=Nc3ccc(N)cc3N)nc2n(C)c1=O	-4	6	1	86*	0
Cc1ccc(-c2noc(C3CCCN(C(=O)c4ccccc4)C3)n2)o1 (stereo not drawn)	-3	6	3	12	/
O=C1NN(c2ccccc2)C(=O)/C1=C\c1ccccc1OCC(=O)N1CCOCC1	1	-4	-12	99*	0
COc1cccc(NC(C)C(=O)Nc2cc([N+](=O)[O-])ccc2Cl)c1 (stereo not drawn)	6	-1	1	-8	1
CCCOc1ccc(C(=O)NC(=S)NNC(=O)c2c(-c3ccccc3)noc2C)cc1	8	/	4	100*	-1

From PubChem BioAssay
